Assay results reported in ChEMBL document CHEMBL4229333, “Effects of rigidity on the selectivity of protein kinase inhibitors” (Eur J Med Chem, 2018).

Columns and labels:
[1] = biological target: Mitogen-activated protein kinase kinase kinase kinase 4 (Homo sapiens) (UniProt O95819); assay: Inhibition of MAP4K4 (unknown origin) at 1 uM by mobility shift microfluidics platform based assay relative to control
[2] = biological target: Serine/threonine-protein kinase MRCK beta (Homo sapiens) (UniProt Q9Y5S2); assay: Inhibition of MRCK-beta (unknown origin) at 1 uM by mobility shift microfluidics platform based assay relative to control
Serine/threonine-protein kinase MRCK beta (Homo sapiens), sequence (Q9Y5S2 whole entry): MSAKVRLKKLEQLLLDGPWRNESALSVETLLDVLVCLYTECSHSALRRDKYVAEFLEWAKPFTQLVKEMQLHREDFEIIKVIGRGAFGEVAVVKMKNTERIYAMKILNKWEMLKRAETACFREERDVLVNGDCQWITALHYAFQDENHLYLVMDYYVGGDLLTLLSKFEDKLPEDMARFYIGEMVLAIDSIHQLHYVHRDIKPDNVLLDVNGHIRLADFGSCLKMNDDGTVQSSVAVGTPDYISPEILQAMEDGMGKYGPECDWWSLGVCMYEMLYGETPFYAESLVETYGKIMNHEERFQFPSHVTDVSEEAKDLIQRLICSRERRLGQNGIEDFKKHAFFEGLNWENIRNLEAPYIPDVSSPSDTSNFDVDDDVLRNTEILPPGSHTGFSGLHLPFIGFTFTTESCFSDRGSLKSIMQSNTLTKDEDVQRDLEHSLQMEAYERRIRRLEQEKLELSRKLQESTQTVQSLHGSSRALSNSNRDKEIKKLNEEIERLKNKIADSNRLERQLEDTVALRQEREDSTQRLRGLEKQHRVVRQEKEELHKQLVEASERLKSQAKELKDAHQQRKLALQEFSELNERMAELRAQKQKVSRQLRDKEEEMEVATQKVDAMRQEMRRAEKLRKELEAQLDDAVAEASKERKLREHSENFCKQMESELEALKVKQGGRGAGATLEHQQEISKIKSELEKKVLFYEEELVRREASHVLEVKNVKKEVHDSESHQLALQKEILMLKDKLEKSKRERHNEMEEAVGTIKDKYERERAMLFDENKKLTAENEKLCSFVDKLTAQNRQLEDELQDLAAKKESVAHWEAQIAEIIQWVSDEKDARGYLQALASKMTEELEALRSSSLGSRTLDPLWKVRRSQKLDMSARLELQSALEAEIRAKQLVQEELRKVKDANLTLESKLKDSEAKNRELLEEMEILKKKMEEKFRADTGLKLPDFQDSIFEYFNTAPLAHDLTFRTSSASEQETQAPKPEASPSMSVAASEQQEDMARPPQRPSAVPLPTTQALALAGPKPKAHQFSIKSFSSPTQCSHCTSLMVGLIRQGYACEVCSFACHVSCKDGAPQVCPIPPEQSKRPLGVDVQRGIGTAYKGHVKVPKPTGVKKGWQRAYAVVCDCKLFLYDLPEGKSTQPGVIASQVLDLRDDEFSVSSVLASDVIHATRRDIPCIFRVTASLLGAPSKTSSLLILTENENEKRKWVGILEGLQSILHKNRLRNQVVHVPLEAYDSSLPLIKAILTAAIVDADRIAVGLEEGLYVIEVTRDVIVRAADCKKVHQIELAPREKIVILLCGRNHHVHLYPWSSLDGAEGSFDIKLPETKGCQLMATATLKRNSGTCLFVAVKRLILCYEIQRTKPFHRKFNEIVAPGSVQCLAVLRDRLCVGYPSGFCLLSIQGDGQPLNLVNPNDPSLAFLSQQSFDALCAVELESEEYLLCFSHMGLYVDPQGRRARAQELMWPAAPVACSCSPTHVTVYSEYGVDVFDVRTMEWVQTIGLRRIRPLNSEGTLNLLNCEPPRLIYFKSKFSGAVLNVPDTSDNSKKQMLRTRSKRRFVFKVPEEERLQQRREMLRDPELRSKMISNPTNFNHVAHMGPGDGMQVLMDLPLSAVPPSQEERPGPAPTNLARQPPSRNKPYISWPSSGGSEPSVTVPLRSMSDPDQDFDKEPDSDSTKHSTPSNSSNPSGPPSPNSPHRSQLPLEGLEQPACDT

[3] = biological target: Tyrosine-protein kinase Lyn (Homo sapiens) (UniProt P07948); assay: Inhibition of LYNA (unknown origin) at 1 uM by mobility shift microfluidics platform based assay relative to control
[4] = biological target: Protein kinase C alpha type (Homo sapiens) (UniProt P17252); assay: Inhibition of PKC-alpha (unknown origin) at 1 uM by mobility shift microfluidics platform based assay relative to control
[5] = biological target: Ribosomal protein S6 kinase alpha-4 (Homo sapiens) (UniProt O75676); assay: Inhibition of MSK2 (unknown origin) at 1 uM by mobility shift microfluidics platform based assay relative to control
[6] = biological target: Mitogen-activated protein kinase 13 (Homo sapiens) (UniProt O15264); assay: Inhibition of P38-delta (unknown origin) at 1 uM by mobility shift microfluidics platform based assay relative to control
[7] = biological target: Ribosomal protein S6 kinase alpha-1 (Homo sapiens) (UniProt Q15418); assay: Inhibition of RSK1 (unknown origin) at 1 uM by mobility shift microfluidics platform based assay relative to control
Ribosomal protein S6 kinase alpha-1 (Homo sapiens), sequence (Q15418 whole entry): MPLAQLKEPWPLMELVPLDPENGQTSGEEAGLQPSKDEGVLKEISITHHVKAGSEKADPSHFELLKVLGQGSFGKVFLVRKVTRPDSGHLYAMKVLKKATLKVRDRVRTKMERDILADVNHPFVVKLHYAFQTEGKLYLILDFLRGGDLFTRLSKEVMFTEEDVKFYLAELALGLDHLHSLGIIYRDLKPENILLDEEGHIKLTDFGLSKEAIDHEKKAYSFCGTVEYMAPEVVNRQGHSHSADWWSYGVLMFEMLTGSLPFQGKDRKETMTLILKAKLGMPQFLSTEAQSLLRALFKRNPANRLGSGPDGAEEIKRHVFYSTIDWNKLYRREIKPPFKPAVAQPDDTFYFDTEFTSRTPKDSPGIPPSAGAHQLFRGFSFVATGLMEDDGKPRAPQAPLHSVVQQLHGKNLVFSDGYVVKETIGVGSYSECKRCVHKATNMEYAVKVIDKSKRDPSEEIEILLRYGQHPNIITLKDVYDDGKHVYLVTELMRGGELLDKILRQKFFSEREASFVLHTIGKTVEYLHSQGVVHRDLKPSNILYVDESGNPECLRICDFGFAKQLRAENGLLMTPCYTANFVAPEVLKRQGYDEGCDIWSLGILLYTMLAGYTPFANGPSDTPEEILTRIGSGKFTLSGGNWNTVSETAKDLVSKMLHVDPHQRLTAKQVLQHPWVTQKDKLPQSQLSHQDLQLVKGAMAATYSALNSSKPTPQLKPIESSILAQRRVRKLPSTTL

[8] = biological target: Insulin receptor-related protein (Homo sapiens) (UniProt P14616); assay: Inhibition of IRR (unknown origin) at 1 uM by mobility shift microfluidics platform based assay relative to control
[9] = biological target: Serine/threonine-protein kinase PAK 3 (Homo sapiens) (UniProt O75914); assay: Inhibition of PAK3 (unknown origin) at 1 uM by mobility shift microfluidics platform based assay relative to control
[10] = biological target: Dual specificity tyrosine-phosphorylation-regulated kinase 3 (Homo sapiens) (UniProt O43781); assay: Inhibition of DYRK3 (unknown origin) at 1 uM by mobility shift microfluidics platform based assay relative to control
Dual specificity tyrosine-phosphorylation-regulated kinase 3 (Homo sapiens), sequence (O43781 whole entry): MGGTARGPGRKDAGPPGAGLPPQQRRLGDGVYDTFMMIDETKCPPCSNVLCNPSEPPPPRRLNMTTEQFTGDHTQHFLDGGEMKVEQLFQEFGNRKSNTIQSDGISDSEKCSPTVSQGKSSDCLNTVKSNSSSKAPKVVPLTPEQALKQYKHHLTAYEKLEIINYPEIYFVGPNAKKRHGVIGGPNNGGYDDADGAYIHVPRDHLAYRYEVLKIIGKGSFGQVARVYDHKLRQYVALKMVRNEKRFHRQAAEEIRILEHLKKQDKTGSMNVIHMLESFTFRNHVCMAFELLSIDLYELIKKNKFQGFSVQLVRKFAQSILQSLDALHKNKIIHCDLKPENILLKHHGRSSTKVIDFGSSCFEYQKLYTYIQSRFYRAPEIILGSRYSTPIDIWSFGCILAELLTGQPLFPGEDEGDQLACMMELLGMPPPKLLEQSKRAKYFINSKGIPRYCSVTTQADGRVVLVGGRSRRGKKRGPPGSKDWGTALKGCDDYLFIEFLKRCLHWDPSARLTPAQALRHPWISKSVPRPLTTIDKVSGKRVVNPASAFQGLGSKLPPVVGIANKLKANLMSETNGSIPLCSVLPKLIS

[11] = biological target: Interleukin-1 receptor-associated kinase 4 (Homo sapiens) (UniProt Q9NWZ3); assay: Inhibition of IRAK4 (unknown origin) at 1 uM by mobility shift microfluidics platform based assay relative to control
[12] = biological target: Activated CDC42 kinase 1 (Homo sapiens) (UniProt Q07912); assay: Inhibition of TNK2 (unknown origin) at 1 uM by mobility shift microfluidics platform based assay relative to control
[13] = biological target: Tyrosine-protein kinase Mer (Homo sapiens) (UniProt Q12866); assay: Inhibition of MER (unknown origin) at 1 uM by mobility shift microfluidics platform based assay relative to control
[14] = biological target: Tyrosine-protein kinase JAK1 (Homo sapiens) (UniProt P23458); assay: Inhibition of JAK1 (unknown origin) at 1 uM by mobility shift microfluidics platform based assay relative to control
[15] = biological target: Dual specificity mitogen-activated protein kinase kinase 1 (Homo sapiens) (UniProt Q02750); assay: Inhibition of MEK1 (unknown origin) at 1 uM by mobility shift microfluidics platform based assay relative to control
[16] = biological target: Serine/threonine-protein kinase pim-3 (Homo sapiens) (UniProt Q86V86); assay: Inhibition of PIM3 (unknown origin) at 1 uM by mobility shift microfluidics platform based assay relative to control
[17] = biological target: Insulin-like growth factor 1 receptor (Homo sapiens) (UniProt P08069); assay: Inhibition of IGF1R (unknown origin) at 1 uM by mobility shift microfluidics platform based assay relative to control
[18] = biological target: Tyrosine-protein kinase Fes/Fps (Homo sapiens) (UniProt P07332); assay: Inhibition of FES (unknown origin) at 1 uM by mobility shift microfluidics platform based assay relative to control
Tyrosine-protein kinase Fes/Fps (Homo sapiens), sequence (P07332 whole entry): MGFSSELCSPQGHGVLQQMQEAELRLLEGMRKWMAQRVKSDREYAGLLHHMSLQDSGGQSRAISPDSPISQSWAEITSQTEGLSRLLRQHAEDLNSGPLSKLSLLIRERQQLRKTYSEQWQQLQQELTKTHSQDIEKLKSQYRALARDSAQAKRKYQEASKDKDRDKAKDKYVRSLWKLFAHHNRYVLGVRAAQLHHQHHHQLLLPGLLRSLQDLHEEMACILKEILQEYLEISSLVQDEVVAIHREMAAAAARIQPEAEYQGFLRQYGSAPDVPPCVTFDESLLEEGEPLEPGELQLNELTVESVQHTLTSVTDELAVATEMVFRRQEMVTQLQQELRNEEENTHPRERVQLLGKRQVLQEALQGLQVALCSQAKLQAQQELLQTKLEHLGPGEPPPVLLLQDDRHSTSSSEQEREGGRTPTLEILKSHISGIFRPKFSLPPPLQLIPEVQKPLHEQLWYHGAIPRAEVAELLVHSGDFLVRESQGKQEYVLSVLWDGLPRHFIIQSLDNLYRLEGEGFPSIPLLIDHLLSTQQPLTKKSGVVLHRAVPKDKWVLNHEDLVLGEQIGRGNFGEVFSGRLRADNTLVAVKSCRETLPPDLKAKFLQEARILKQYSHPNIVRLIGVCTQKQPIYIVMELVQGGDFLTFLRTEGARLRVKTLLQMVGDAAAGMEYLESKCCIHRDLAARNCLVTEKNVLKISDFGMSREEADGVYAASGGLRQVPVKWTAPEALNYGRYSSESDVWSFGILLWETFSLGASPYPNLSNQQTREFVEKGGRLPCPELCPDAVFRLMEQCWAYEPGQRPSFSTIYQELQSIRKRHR

[19] = biological target: Tyrosine-protein kinase receptor UFO (Homo sapiens) (UniProt P30530); assay: Inhibition of AXL (unknown origin) at 1 uM by mobility shift microfluidics platform based assay relative to control
[20] = biological target: Serine/threonine-protein kinase Nek6 (Homo sapiens) (UniProt Q9HC98); assay: Inhibition of NEK6 (unknown origin) at 1 uM by mobility shift microfluidics platform based assay relative to control
[21] = biological target: Insulin receptor (Homo sapiens) (UniProt P06213); assay: Inhibition of INSR (unknown origin) at 1 uM by mobility shift microfluidics platform based assay relative to control
Homo sapiens = species: Homo sapiens; assay: Inhibition of CDK/cyclin D3 (unknown origin) at 1 uM by mobility shift microfluidics platform based assay relative to control
[22] = biological target: Mitogen-activated protein kinase 1 (Homo sapiens) (UniProt P28482); assay: Inhibition of MAPK1 (unknown origin) at 1 uM by mobility shift microfluidics platform based assay relative to control
[23] = biological target: Protein kinase C eta type (Homo sapiens) (UniProt P24723); assay: Inhibition of PKC-eta (unknown origin) at 1 uM by mobility shift microfluidics platform based assay relative to control
[24] = biological target: Serine/threonine-protein kinase 3 (Homo sapiens) (UniProt Q13188); assay: Inhibition of MST2 (unknown origin) at 1 uM by mobility shift microfluidics platform based assay relative to control
[25] = Apparent permeability from apical to basolateral side in human Caco2 cells in absence of P-gp inhibitor by LC-MS/MS analysis; type: ADME, cell-based; details: Caco-2
Procedure, shortened: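 Caco-2 monolayer permeability, measured apical-to-basolateral and basolateral-to-apical. Compound concentrations were quantified by LC-MS/MS, and apparent permeability coefficients (Papp, cm/s) were calculated from them.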

[26] = biological target: Tyrosine-protein kinase ABL2 (Homo sapiens) (UniProt P42684); assay: Inhibition of ARG (unknown origin) at 1 uM by mobility shift microfluidics platform based assay relative to control
[27] = biological target: Tyrosine-protein kinase Fyn (Homo sapiens) (UniProt P06241); assay: Inhibition of FYN (unknown origin) at 1 uM by mobility shift microfluidics platform based assay relative to control
[28] = biological target: SRSF protein kinase 2 (Homo sapiens) (UniProt P78362); assay: Inhibition of SRPK2 (unknown origin) at 1 uM by mobility shift microfluidics platform based assay relative to control
SRSF protein kinase 2 (Homo sapiens), sequence (P78362 whole entry, looked up): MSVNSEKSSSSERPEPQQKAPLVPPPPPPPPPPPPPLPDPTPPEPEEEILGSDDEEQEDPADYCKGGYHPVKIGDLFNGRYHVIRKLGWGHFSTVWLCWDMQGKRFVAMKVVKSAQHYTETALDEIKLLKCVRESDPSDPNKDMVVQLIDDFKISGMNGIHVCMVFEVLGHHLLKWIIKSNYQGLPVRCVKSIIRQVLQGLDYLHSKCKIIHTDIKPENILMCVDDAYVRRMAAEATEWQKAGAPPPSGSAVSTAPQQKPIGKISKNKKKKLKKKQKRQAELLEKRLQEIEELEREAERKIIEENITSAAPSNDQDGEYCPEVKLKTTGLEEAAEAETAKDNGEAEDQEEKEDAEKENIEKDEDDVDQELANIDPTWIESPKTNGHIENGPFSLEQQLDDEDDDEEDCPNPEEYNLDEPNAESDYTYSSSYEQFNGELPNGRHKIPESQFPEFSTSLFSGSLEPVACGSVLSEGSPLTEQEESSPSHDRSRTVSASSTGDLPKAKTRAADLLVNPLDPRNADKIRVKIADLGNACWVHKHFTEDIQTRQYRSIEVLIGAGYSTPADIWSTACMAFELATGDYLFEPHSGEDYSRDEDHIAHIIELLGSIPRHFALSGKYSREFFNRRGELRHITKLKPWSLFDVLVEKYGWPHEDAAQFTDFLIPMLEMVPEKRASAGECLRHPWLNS

[29] = biological target: Serine/threonine-protein kinase PAK 1 (Homo sapiens) (UniProt Q13153); assay: Inhibition of PAK1 (unknown origin) at 1 uM by mobility shift microfluidics platform based assay relative to control
[30] = biological target: cAMP-dependent protein kinase catalytic subunit PRKX (Homo sapiens) (UniProt P51817); assay: Inhibition of PRKX (unknown origin) at 1 uM by mobility shift microfluidics platform based assay relative to control
[31] = biological target: Calcium/calmodulin-dependent protein kinase type 1D (Homo sapiens) (UniProt Q8IU85); assay: Inhibition of CAMK1D (unknown origin) at 1 uM by mobility shift microfluidics platform based assay relative to control
[32] = biological target: Rho-associated protein kinase 2 (Homo sapiens) (UniProt O75116); assay: Inhibition of ROCK2 (unknown origin) at 1 uM by mobility shift microfluidics platform based assay relative to control
[33] = biological target: Aurora kinase A (Homo sapiens) (UniProt O14965); assay: Inhibition of AURORA-A (unknown origin) at 1 uM by mobility shift microfluidics platform based assay relative to control

Row | inhibition [1] [%] | inhibition [2] [%] | inhibition [3] [%] | inhibition [4] [%] | inhibition [5] [%] | inhibition [6] [%] | inhibition [7] [%] | inhibition [8] [%] | inhibition [9] [%] | inhibition [10] [%] | inhibition [11] [%] | inhibition [12] [%] | inhibition [13] [%] | inhibition [14] [%] | inhibition [15] [%] | inhibition [16] [%] | inhibition [17] [%] | inhibition [18] [%] | inhibition [19] [%] | inhibition [20] [%] | Structure (SMILES) | other results
1 | 69 | -1 | 99 | -7 | 3 | 0 | 9 | 2 | 2 | 7 | 2 | 13 | 6 | 97 | 13 | 0 | 1 | 21 | 12 | 0 | CC(C)n1nc(C#Cc2cccc(NC(=O)c3cccc(C(F)(F)F)c3)c2)c2c(N)ncnc21 | inhibition [21]: 12%; inhibition (Homo sapiens): 8%; inhibition [22]: 0%; inhibition [23]: -5%; inhibition [24]: 2%; Papp A→B [25]: 0.5 ×10⁻⁶ cm/s; inhibition [26]: 99%; inhibition [27]: 101%; inhibition [28]: -1%; inhibition [29]: 0%; inhibition [30]: 2%; inhibition [31]: 7%; inhibition [32]: 18%; inhibition [33]: 90%
2 | 3 | 1 | 95 | 2 | 5 | 2 | 1 | -3 | 1 | 1 | 3 | 3 | 0 | -3 | -8 | 1 | 2 | 0 | 2 | -5 | CC(C)n1nc(C#Cc2cccc3cc(-c4cccc(C(F)(F)F)c4)ncc23)c2c(N)ncnc21 | inhibition [21]: 5%; inhibition (Homo sapiens): 1%; inhibition [22]: 2%; inhibition [23]: 2%; inhibition [24]: 2%; Papp A→B [25]: 0.8 ×10⁻⁶ cm/s; inhibition [26]: 94%; inhibition [27]: 85%; inhibition [28]: -1%; inhibition [29]: -1%; inhibition [30]: -4%; inhibition [31]: 10%; inhibition [32]: 4%; inhibition [33]: 29%
